Screening data from PubChem.
Compounds with a hit are over-represented: about 2.9% of the library has one in this group of screens.
DDE Tn7 FP inh: inhibitors of Tn7 peptide binding to fibrin DD(E), primary screen, biochemical, fluorescence polarization, human fibrin, Tn7 probe | FP displacement of FITC-Tn7 peptide from fibrin DD(E); 0% = median of compound wells per plate | Fibrinogen beta chain (Homo sapiens), P02675 | 0.13% of 370,000 active | inhibition, % at 8.3 µM;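 active means inhibition above the mean of compounds falling within the control limits plus 3 SD of them, cut at about 14% in these data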;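 further: 0% = plate median of compound wells and 100% = 10 µM Aha-Tn7 peptide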
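system = human fibrin DD(E) protein | quantity = DD(E) 2 µM final | medium = Tris/NaCl/CaCl2 buffer, pH 7.8 | also added = labelled Tn7 tracer, 0.1 µM | compound dosing = single point at 8.3 µM | timing = compound with protein 10 min, then 3 h after probe, room temperature | signal = FP measurement | benchmarks = Aha-Tn7 high control | repeats = one replicate per compound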
Tn6 DDE FP: inhibitors of Tn6 peptide binding to fibrin DD(E), primary screen, biochemical, fluorescence polarization, human fibrin, Tn6 probe; Fibrinogen beta chain (Homo sapiens), P02675; Fibrin DD(E) TRITC-Tn6 fluorescence polarization displacement; AID 720509, 2013; 0.21% of 370,000 active; inhibition, % at 8.3 µM;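 active means inhibition above a per-campaign cutoff: mean of compounds within control limits plus 3 SD, cut at about 15% in these data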;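 further: 0% = median of all compound wells on the plate and 100% = blocking peptide control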
CRFR2-BP ag: agonists of CRF-BP/CRF-R2 complex, primary screen, cell-based, HEK293, calcium dye fluorescence, uHTS; 0.46% of 350,000 active; calcium dye fluorescence (FLIPR); percent of saturating CRF peptide response; activation, % at 13.2 µM;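 active means activation of at least 50%, plus an integration ratio under a set limit after plate pattern correction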;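 further: plate controls were neutral control wells without compound for no effect and CRF at EC100 for full effect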
KLK7 zymogen act: proKLK7 zymogen activators, primary screen, biochemical, fluorescence intensity; purified proKLK7, EDANS-DABCYL substrate fluorescence; 100% is mature enzyme control, 0% vehicle; activation, % at 7 µM; 0.9% of 370,000 active;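 active means activation above the mean of all tested compounds plus 3 SD, computed per campaign excluding outliers beyond control limits, cut at about 13% in these data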
CRFR2-BP antag: antagonists of CRF-BP/CRF-R2 complex, primary screen, cell-based, HEK293, calcium dye fluorescence, uHTS; CRF-induced calcium fluorescence; inhibition, % at 11.8 µM; 0.59% of 350,000 active;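 active means inhibition of the ligand-induced calcium signal above about 50% at the single tested concentration, limit read from the data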
NRP1-CendR mod: modulators of CendR peptide binding to NRP-1, primary screen, biochemical, fluorescence polarization, uHTS. 0.85% of 360,000 active. Neuropilin-1 (Homo sapiens), O14786. FAM-RPARPAR peptide binding to NRP-1. inhibition, % at 25 µM;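 active means inhibition or corrected inhibition above about 18%, plus a signal ratio from 0.5 to 1.5, limit read from the data, passing the limit was not always enough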
* marks the source's active call; other numbers are inactive results.

How did O=C1CCCc2oc3c(cc(NS(=O)(=O)c4ccc5c6c(cccc46)C(=O)N5)c4ccccc43)c21 do in these assays?
DDE Tn7 FP inh: -2; Tn6 DDE FP: -18; CRFR2-BP ag: -2; KLK7 zymogen act: 26*; CRFR2-BP antag: -12; NRP1-CendR mod: -8

How did C=CCN1C(=O)/C(=C\C=C2\N(C)c3ccccc3C2(C)C)SC1=S do in these assays?
DDE Tn7 FP inh: -1; Tn6 DDE FP: 5; CRFR2-BP ag: 104*; KLK7 zymogen act: 0; CRFR2-BP antag: -68; NRP1-CendR mod: -66

How did Cc1ccc(C(=O)CNc2ccc(C)c(Cl)c2)cc1 do in these assays?
DDE Tn7 FP inh: -3; Tn6 DDE FP: -4; CRFR2-BP ag: -1; KLK7 zymogen act: 0; CRFR2-BP antag: -5; NRP1-CendR mod: 30*

How did CCCCCCCCN1C(=O)[C@@H](CC(=O)N2CCN(C(=O)c3ccco3)CC2)C[C@@]2(C(=O)OC)C1=C[C@H](C(C)C)O[C@@H]2C1CC1 do in these assays?
DDE Tn7 FP inh: -10; Tn6 DDE FP: -9; KLK7 zymogen act: 1

Results for COc1ccc(CNC(=O)CN(C)S(=O)(=O)c2ccc3c(c2)n(C)c(=O)c(=O)n3C)cc1 ?
DDE Tn7 FP inh: -3; Tn6 DDE FP: 3; CRFR2-BP ag: -1; KLK7 zymogen act: 0; CRFR2-BP antag: 69*; NRP1-CendR mod: 13

What do the screens show for `CCOCc1cc(CN2CCCC(CNC(=O)c3ccco3)C2)ccc1OC` (stereo not drawn)?
DDE Tn7 FP inh: -1; Tn6 DDE FP: 1; CRFR2-BP ag: -1; KLK7 zymogen act: 0; CRFR2-BP antag: 76*; NRP1-CendR mod: -1

What do the screens show for `Cc1nn(C)c(Oc2ccc(Cl)cc2)c1C(=O)O`?
DDE Tn7 FP inh: -3; Tn6 DDE FP: -11; CRFR2-BP ag: -1; KLK7 zymogen act: 0; CRFR2-BP antag: 61*; NRP1-CendR mod: 2

Results for O=C(COC(=O)c1ccc(S(=O)(=O)NCc2ccco2)cc1)Nc1ccc(OC(F)F)cc1 ?
DDE Tn7 FP inh: 3; Tn6 DDE FP: 7; CRFR2-BP ag: 0; KLK7 zymogen act: 0; CRFR2-BP antag: -4; NRP1-CendR mod: -16

Results for CC1(C)c2[nH]c3ccccc3c2C[C@H]2C(=O)N(Cc3ccccc3)C(=O)N21 ?
DDE Tn7 FP inh: -3; Tn6 DDE FP: 3; CRFR2-BP ag: 0; KLK7 zymogen act: 0; CRFR2-BP antag: 60*; NRP1-CendR mod: 4

Results for Clc1ccc(-c2nnc(SCc3cccc4ccccc34)n2Cc2ccco2)cc1 ?
DDE Tn7 FP inh: -13; Tn6 DDE FP: -6; KLK7 zymogen act: 1

How did FC(F)(F)Oc1cccc(Cn2ccc3ccc(-c4ccc5ccn(Cc6ccccc6)c5c4)cc32)c1 do in these assays?
DDE Tn7 FP inh: 7; Tn6 DDE FP: -3; KLK7 zymogen act: -2

Results for COc1cc(-c2nnc(SCC(=O)NN=Cc3c[nH]c4ccccc34)n2-c2ccccc2)cc(OC)c1OC ?
DDE Tn7 FP inh: 12; Tn6 DDE FP: 6; KLK7 zymogen act: 0

Results for Clc1ccc(-n2c(SCc3cccc4ccccc34)nnc2-c2ccccc2)cc1 ?
DDE Tn7 FP inh: 0; Tn6 DDE FP: -8; KLK7 zymogen act: 0

How did O=C(O)c1cccc(N/C(=N\S(=O)(=O)c2ccccc2)c2ccccc2)c1 do in these assays?
DDE Tn7 FP inh: 3; Tn6 DDE FP: 0; CRFR2-BP ag: 10; KLK7 zymogen act: 0; CRFR2-BP antag: 84*; NRP1-CendR mod: -1

Results for COC(=O)[C@H](CC(C)C)N(CCc1cn(Cc2ccc(C)cc2)nn1)S(=O)(=O)c1ccc(F)cc1Br ?
DDE Tn7 FP inh: 2; Tn6 DDE FP: -7; KLK7 zymogen act: 0

What do the screens show for `COc1ccc(Oc2c(-c3cccs3)cnn(-c3ccc(C)cc3)c2=O)cc1`?
DDE Tn7 FP inh: 3; Tn6 DDE FP: 7
